The text below walks through data of ChEMBL document CHEMBL4325904 (Eur J Med Chem, 2019).

One series concerns Kasumi 1. Nature of the series: Antiproliferative activity against human Kasumi-1 cells after 72 hrs by resazurin dye-based assay. The series is classed as functional, cell-based. The note with it: Kasumi 1, 72 h. In outline: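 KASUMI-1 cells incubated with compounds for 72 hr; viability read with resazurin reagent. IC50 taken as the mean of three experiments, each run in duplicate.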

A further series relates to Danio rerio. Nature of the series: Antiangiogenic activity in zebrafish embryo assessed as effect on blood vessel development at 10 uM administered from 24 to 50 hrs post fertilization for 24 hrs and measured after 72 hrs by alkaline phosphatase assay. The series is classed as functional, organism-based. In outline:
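Zebrafish embryos exposed at 10 µM from 24–50 hpf alongside vehicle-only controls; at 72 hpf embryos stained with alkaline phosphatase to visualise blood vessels.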

A further series addresses T1, Histone deacetylase 11 (Homo sapiens, UniProt Q96DB2).
T1 sequence (Q96DB2 whole entry): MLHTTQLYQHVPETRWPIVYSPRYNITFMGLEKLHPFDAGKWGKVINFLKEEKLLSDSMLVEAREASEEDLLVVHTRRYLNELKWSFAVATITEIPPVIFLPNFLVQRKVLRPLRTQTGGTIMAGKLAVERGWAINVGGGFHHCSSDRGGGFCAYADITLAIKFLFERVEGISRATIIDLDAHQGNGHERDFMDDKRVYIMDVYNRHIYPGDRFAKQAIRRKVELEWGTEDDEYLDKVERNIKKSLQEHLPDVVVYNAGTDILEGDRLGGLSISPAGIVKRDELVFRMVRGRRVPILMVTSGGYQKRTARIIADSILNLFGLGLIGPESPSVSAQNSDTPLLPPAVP
Nature of the series: Inhibition of recombinant C-terminal His-tagged human HDAC11 (1 to 347 residues) expressed in Baculovirus infected insect cells using RHKK-Ac as substrate by fluorimetric assay.

Series [1] deals with Histone deacetylase 3/Nuclear receptor corepressor 2 (HDAC3/NCoR2) (Homo sapiens, UniProt O15379). The series is classed as cell-based.
Chain of Histone deacetylase 3/Nuclear receptor corepressor 2 (HDAC3/NCoR2) (O15379 whole entry, the tested form may be a part): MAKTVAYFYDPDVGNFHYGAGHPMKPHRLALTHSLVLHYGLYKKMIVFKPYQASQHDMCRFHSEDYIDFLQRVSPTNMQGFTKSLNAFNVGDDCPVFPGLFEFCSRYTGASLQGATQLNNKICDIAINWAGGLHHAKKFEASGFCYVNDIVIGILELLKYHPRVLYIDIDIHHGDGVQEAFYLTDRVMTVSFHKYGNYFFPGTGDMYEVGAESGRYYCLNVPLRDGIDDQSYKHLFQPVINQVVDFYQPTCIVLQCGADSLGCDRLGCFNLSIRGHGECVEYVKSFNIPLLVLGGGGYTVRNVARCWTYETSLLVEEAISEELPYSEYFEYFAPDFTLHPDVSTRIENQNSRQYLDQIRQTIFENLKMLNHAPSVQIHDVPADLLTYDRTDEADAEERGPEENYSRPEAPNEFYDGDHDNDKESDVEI
Chain of Histone deacetylase 3/Nuclear receptor corepressor 2 (HDAC3/NCoR2) (Q9Y618 whole entry, further chain, the tested form may be a part): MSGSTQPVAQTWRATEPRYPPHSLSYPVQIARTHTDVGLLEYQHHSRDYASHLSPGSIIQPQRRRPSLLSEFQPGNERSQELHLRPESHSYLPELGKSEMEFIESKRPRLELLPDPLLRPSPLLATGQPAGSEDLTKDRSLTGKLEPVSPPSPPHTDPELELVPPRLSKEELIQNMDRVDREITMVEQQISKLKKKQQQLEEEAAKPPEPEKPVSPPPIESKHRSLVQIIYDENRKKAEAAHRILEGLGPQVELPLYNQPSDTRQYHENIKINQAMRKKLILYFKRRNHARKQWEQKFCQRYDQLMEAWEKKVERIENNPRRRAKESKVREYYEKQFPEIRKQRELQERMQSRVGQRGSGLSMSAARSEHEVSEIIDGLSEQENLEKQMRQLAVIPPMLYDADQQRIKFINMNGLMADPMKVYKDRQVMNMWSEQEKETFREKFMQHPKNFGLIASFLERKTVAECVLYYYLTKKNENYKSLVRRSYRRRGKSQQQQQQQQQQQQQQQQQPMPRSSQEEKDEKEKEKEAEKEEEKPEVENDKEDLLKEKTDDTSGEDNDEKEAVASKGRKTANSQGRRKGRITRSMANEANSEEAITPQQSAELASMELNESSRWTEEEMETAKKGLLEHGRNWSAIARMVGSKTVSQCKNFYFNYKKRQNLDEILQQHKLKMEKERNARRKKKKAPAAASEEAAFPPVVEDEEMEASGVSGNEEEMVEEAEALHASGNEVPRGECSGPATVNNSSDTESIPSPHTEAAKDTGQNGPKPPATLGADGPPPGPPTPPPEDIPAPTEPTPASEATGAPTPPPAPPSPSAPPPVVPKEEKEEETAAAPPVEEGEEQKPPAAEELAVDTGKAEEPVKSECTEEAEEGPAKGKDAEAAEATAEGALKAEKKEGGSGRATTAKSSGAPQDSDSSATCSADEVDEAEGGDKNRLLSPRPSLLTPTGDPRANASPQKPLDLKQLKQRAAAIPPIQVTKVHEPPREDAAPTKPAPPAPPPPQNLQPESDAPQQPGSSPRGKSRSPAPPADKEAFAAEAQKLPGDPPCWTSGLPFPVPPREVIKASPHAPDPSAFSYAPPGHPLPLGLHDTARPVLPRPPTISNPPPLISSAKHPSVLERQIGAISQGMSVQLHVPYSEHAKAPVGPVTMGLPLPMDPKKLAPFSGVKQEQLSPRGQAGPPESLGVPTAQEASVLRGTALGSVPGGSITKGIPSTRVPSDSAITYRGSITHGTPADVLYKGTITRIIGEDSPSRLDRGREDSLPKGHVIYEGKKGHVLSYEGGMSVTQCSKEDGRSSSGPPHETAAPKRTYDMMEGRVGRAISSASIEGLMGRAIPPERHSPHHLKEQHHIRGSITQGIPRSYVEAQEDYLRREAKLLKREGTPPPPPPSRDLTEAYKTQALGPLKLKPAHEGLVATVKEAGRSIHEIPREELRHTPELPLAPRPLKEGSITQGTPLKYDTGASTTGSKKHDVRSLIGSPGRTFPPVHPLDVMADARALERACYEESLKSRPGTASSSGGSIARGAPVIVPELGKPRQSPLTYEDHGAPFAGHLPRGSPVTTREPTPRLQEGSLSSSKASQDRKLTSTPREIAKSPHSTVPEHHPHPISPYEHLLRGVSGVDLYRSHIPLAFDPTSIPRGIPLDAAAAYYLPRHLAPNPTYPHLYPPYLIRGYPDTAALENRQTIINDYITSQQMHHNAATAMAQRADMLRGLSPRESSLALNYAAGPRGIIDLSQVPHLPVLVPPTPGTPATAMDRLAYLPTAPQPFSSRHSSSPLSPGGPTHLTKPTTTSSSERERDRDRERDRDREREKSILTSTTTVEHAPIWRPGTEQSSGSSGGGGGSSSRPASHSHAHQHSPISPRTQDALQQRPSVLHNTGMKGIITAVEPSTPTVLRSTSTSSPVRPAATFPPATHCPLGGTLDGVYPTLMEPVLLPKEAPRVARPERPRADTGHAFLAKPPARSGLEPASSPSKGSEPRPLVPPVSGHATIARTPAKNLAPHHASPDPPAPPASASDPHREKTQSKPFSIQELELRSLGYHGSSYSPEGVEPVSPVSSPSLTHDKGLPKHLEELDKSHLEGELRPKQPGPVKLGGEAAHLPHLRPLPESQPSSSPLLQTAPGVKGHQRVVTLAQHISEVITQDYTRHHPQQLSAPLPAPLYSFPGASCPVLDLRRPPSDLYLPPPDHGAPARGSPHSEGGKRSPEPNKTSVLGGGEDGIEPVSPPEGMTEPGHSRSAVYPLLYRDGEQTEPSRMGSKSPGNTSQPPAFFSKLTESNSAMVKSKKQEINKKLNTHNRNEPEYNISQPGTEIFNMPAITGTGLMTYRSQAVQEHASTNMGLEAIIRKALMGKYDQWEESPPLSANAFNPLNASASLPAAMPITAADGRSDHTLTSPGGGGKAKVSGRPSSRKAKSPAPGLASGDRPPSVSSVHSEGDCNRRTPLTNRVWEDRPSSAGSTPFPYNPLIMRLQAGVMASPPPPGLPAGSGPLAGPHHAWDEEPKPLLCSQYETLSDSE
The next series concerns the target Histone deacetylase 1 (Homo sapiens, UniProt Q13547). Nature of the series: Inhibition of recombinant full length C-terminal FLAG/His-tagged human HDAC1 (1 to 482 residues) expressed in sf21 cells using RHK-K(Ac)-AMC as substrate by fluorimetric assay.
Series [2] is filed under the species Homo sapiens. Nature of the series: Selectivity ratio of IC50 for human recombinant full length C-terminal His-tagged HDAC3 (1 to 428 residues)/N-terminal GST-tagged NCOR2 (395 to 489 residues) to IC50 for recombinant N-terminal GST-tagged human HDAC6 (1 to 1215 residues).
The target in a further series is T2, Histone deacetylase 8 (Homo sapiens, UniProt Q9BY41).
T2 sequence (Q9BY41 whole entry): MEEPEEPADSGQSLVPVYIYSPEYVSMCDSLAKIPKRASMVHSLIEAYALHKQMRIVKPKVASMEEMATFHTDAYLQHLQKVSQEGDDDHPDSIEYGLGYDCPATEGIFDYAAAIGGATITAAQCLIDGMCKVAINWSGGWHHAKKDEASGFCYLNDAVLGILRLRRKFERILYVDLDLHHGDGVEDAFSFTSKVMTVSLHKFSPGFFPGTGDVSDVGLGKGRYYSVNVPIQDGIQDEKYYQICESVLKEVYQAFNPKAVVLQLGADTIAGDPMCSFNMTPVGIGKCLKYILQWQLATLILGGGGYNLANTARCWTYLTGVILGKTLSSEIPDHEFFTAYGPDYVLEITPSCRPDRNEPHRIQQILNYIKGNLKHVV
Nature of the series: Inhibition of recombinant C-terminal His-tagged human HDAC8 (1 to 377 residues) expressed in Baculovirus infected insect cells using RHK-K(Ac)-AMC as substrate by fluorimetric assay.

The species entered for series [3] is Homo sapiens. Nature of the series: Selectivity ratio of IC50 for recombinant full length C-terminal FLAG/His-tagged human HDAC1 (1 to 482 residues) to IC50 for recombinant N-terminal GST-tagged human HDAC6 (1 to 1215 residues).
Series [4] has as its target T3, Protein deacetylase HDAC6 (Homo sapiens, UniProt Q9UBN7).
T3 sequence (Q9UBN7 whole entry): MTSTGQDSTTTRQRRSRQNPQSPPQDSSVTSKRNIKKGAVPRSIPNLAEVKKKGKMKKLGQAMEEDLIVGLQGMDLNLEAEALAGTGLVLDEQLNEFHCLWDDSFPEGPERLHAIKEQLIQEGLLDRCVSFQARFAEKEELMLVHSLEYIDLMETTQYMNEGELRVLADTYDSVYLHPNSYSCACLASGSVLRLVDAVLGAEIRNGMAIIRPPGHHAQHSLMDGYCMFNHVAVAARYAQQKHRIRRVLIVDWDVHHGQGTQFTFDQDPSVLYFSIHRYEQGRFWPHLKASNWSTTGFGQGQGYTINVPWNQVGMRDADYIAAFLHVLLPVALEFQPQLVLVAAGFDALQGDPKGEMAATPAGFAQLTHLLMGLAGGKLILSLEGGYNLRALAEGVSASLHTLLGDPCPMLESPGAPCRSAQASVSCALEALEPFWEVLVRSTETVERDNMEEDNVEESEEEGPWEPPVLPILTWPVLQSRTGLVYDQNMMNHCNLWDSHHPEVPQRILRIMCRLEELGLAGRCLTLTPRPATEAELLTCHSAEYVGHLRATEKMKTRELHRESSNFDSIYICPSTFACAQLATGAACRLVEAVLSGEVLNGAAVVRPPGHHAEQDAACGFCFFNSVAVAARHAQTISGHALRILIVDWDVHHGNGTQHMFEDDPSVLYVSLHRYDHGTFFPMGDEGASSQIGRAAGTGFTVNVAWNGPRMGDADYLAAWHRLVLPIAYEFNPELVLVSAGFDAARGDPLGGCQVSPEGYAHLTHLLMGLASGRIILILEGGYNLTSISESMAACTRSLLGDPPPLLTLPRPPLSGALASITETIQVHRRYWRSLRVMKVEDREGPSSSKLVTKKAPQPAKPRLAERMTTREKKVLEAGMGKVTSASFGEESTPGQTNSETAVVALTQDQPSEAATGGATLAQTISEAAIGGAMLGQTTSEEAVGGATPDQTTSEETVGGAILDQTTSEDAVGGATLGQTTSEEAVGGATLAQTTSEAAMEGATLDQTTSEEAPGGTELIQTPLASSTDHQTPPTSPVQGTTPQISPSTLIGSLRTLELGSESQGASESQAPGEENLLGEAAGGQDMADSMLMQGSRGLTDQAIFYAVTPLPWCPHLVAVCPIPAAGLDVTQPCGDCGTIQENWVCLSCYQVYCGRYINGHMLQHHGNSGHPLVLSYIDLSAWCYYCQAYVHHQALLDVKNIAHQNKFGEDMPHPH
Nature of the series: Inhibition of recombinant N-terminal GST-tagged human HDAC6 (1 to 1215 residues) expressed in Baculovirus infected insect cells using RHKK-Ac as substrate by fluorimetric assay.

For series [5], the species on record is Homo sapiens. Nature of the series: Selectivity ratio of IC50 for human HDAC1 to IC50 for human HDAC6.
Series [6] deals with T3, Protein deacetylase HDAC6. Nature of the series: Inhibition of human HDAC6 using (Z-(Ac)Lys-AMC) as substrate after 90 mins by fluorescence analysis.
Series [7] in a line: Drug uptake in human A549 cells lysosome at 1 uM after 2 hrs by Lyso-tracker red-based inverted light fluorescence confocal microscopic analysis. The note with it: a549, 2 h.
Series [8] in a line: Drug uptake in human A549 cells cytoplasm at 1 uM after 2 hrs by naphthalimide dye-based inverted light fluorescence confocal microscopic analysis. The note with it: a549, 2 h. The series is classed as ADME, subcellular. In a few lines: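 A549 cells incubated 2 hours with compound at 1 µM; intracellular distribution imaged by confocal microscopy with 405 nm laser excitation, emission collected at 460–560 nm.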

The nature of series [9]: Drug uptake in human A549 cells lysosome at 1 uM after 2 hrs by naphthalimide/Lysotracker Deep Red dye-based inverted light fluorescence confocal microscopic analysis. The series is classed as ADME, subcellular. The note with it: a549, 2 h.

SMILES strings stand for the structures. Active and inactive are the calls of the source. No cut-off for these calls is given here.

Chain of Histone deacetylase 1 (Q13547 whole entry, the tested form may be a part): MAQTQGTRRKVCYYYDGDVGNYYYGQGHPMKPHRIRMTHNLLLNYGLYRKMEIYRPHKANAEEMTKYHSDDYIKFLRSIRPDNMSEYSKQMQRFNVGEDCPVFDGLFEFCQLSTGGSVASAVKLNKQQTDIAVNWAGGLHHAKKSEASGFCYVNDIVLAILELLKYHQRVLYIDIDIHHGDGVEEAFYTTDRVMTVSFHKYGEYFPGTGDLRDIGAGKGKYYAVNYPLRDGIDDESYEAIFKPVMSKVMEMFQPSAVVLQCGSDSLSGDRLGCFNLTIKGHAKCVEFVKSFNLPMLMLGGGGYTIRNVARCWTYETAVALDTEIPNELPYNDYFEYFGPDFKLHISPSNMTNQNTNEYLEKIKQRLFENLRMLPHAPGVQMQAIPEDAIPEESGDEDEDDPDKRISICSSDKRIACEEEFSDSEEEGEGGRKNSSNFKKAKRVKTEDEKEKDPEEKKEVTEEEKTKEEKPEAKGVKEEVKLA

For orientation: IC50 means the concentration needed to halve the response being measured. `O=C(CCCCCN1C(=O)c2cccc3cccc(c23)C1=O)NO` returned an IC50 in the series on Kasumi 1 of 490 nM. Further, in the series on Danio rerio, the outcome was Active.

Regarding `CN(Cc1ccccc1)c1ccc2c3c(cccc13)C(=O)N(CCCCCC(=O)NO)C2=O`, the IC50 with Kasumi 1 was determined as 810 nM; at Histone deacetylase 11, 1220 nM; in series [1], 700 nM; on Histone deacetylase 1 it was 2380 nM; on Histone deacetylase 8, 1400 nM; in [4], 9.7 nM. For the same compound, the Ratio IC50 in the series listed under Homo sapiens [2] amounted to 72; in the series filed under Homo sapiens [3] it was 245.

Consider `O=C(CCCCCN1C(=O)c2cccc3c([N+](=O)[O-])ccc(c23)C1=O)NO`, for which the IC50 in the series with Kasumi 1 came out at 570 nM; at Histone deacetylase 11 it was 1020 nM; in series [1], 1620 nM; on Histone deacetylase 1 it was 630 nM; on Histone deacetylase 8, 620 nM; in series [4], 5.7 nM. Moreover, the Ratio IC50 was determined as 284 in the series filed under Homo sapiens [2] and 111 in the series listed under Homo sapiens [3].

For the compound `O=C(CCCCCN1C(=O)c2cccc3c(Nc4cccc(F)c4)ccc(c23)C1=O)NO`, the IC50 was found to be 320 nM in the series on Kasumi 1; 210 nM at Histone deacetylase 11; 550 nM in series [1]; 3060 nM at Histone deacetylase 1; 4070 nM at Histone deacetylase 8; 14 nM in [4]. For the same compound, the Ratio IC50 in the series filed under Homo sapiens [2] stood at 39; in the series filed under Homo sapiens [3], 219.

For the compound `CC(/C=C/C(=O)NO)=C\[C@@H](C)C(=O)c1ccc(N(C)C)cc1`, the outcome in the series on Danio rerio was Active.

As for `O=C(CCCCCN1C(=O)c2cccc3c(N4CCOCC4)ccc(c23)C1=O)NO`, the concentration for half-maximal inhibition (IC50) came to 290 nM in the series on Kasumi 1; 290 nM on Histone deacetylase 11; 320 nM in series [1]; 1430 nM on Histone deacetylase 1; 1810 nM on Histone deacetylase 8; 12 nM in series [6]. Further, in [4], the IC50 is 12 nM. For the same compound, the Ratio IC50 in the series listed under Homo sapiens [2] stood at 27; in the series listed under Homo sapiens [5], 120; in the series listed under Homo sapiens [3], 119.

Turning to `O=C(NO)c1ccc(CNC(=O)c2cc(Cn3c4ccccc4c4ccccc43)on2)cc1`, the Ratio IC50 in the series filed under Homo sapiens [5] stood at 490. The compound further displayed a 50% inhibitory concentration (IC50) in [6] of 0.61 nM.

Take `Nc1ccccc1NC(=O)CCCCCN1C(=O)c2cccc3cccc(c23)C1=O`: the IC50 is 1090 nM in the series with Kasumi 1; 9350 nM at Histone deacetylase 11; 200 nM in series [1]; 740 nM on Histone deacetylase 1; more than 10000 nM at Histone deacetylase 8; more than 10000 nM in [4].

With `O=C(CCCCCN1C(=O)c2cccc3c(Nc4ccccc4)ccc(c23)C1=O)NO`, the IC50 with Kasumi 1 amounted to 280 nM; on Histone deacetylase 11, 190 nM; in [1], 470 nM; on Histone deacetylase 1, 2380 nM; at Histone deacetylase 8 it was 4090 nM; in [4] it was 13 nM. Also, the Ratio IC50 came out at 36 in the series listed under Homo sapiens [2] and 183 in the series filed under Homo sapiens [3].

For the compound `Nc1ccccc1NC(=O)CCCCCN1C(=O)c2cccc3c(N4CCOCC4)ccc(c23)C1=O`, the IC50 is 640 nM in the series on Kasumi 1; 8120 nM at Histone deacetylase 11; 290 nM in series [1]; 430 nM on Histone deacetylase 1; more than 10000 nM at Histone deacetylase 8; more than 10000 nM in series [4]. For the same compound, the Drug uptake entry in series [7], in series [8] and in [9] was “Active” throughout.
